Measured values: ChEMBL document CHEMBL5724801, “EUbOPEN Chemogenomics Library - Multiplex” (2024)
“And” between values parts separate entries of the source, which are not always exact repeats. Equal entries are not always repeated.

System: HEK-293T
Experiment: Multiplex assay against HEK293T
Assay type: toxicity, cell-based
Settings: human
Summary of the method: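 Tubulin, mitochondrial-mass and membrane-permeability phenotypes are per cents of healthy-nucleus cells. Cells were gated by CellPathfinder machine learning into Hoechst high-intensity objects or normal cells, normal cells into healthy, pyknosed or fragmented nuclei, and pyknosed cells into mitotic or apoptotic. Before that, live cells stained at seeding with Hoechst33342, BioTracker Green Microtubule Cytoskeleton Dye, MitoTracker Red and Annexin V Alexa Fluor 680 were imaged on a CQ1 microscope at 37°C and 5% CO2 after compound addition.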

[1] = 12 h, 1 µM, compound concentration 1 uM
[2] = 12 h, 10 µM, compound concentration 10 uM
[3] = 24 h, 1 µM, compound concentration 1 uM
[4] = 24 h, 10 µM, compound concentration 10 uM
[5] = 48 h, 1 µM, compound concentration 1 uM
[6] = 48 h, 10 µM, compound concentration 10 uM

Structure (SMILES): COC(=O)C1=C(C)NC(C)=C(C(=O)OC(C)C)C1c1cccc2nonc12 (stereo not drawn) [ISRADIPINE]
- Population Apoptotic (%) [1]: 14.42% and 4.72%
- Population Fragmented Nuclei (%) [1]: 2.79% and 5.84%
- Population Hoechst High Intensity Objects (%) [1]: 0%
- Population Membrane Permeable-Phenotype (%) [1]: 0%
- Population Mitochondria Different-Phenotype (%) [1]: 37.14% and 47.83%
- Population Mitotic Cells (%) [1]: 85.58% and 95.28%
- Population Normal (%) [1]: 100%
- Population Pyknosed Nuclei (%) [1]: 32.2% and 77.37%
- Total Cell Count [1]: 323 and 137
- Population Apoptotic (%) [2]: 3.97% and 9.29%
- Population Fragmented Nuclei (%) [2]: 0.97% and 1.28%
- Population Hoechst High Intensity Objects (%) [2]: 0.32% and 0%
- Population Membrane Permeable-Phenotype (%) [2]: 0.65% and 0%
- Population Mitochondria Different-Phenotype (%) [2]: 39.61% and 35.71%
- Population Mitotic Cells (%) [2]: 96.03% and 90.71%
- Population Normal (%) [2]: 99.68% and 100%
- Population Pyknosed Nuclei (%) [2]: 49.03% and 89.74%
- Total Cell Count [2]: 309 and 156
- Population Apoptotic (%) [3]: 10.81% and 2.08%
- Population Fragmented Nuclei (%) [3]: 3.28% and 3.47%
- Population Healthy Nuclei (%) [3]: 76.5% and 41.04%
- Population Hoechst High Intensity Objects (%) [3]: 0% and 1.14%
- Population Membrane Permeable-Phenotype (%) [3]: 2.62% and 1.41%
- Population Mitochondria Different-Phenotype (%) [3]: 16.9% and 15.49%
- Population Mitotic Cells (%) [3]: 89.19% and 97.92%
- Population Normal (%) [3]: 100% and 98.86%
- Population Pyknosed Nuclei (%) [3]: 20.22% and 55.49%
- Population Tubulin-Different-Phenotype (%) [3]: 7.62% and 1.41%
- Population Apoptotic (%) [4]: 14.52% and 14.29%
- Population Fragmented Nuclei (%) [4]: 1% and 1.72%
- Population Hoechst High Intensity Objects (%) [4]: 0.5% and 0%
- Population Membrane Permeable-Phenotype (%) [4]: 1.48% and 0%
- Population Mitochondria Different-Phenotype (%) [4]: 27.68% and 22.58%
- Population Mitotic Cells (%) [4]: 85.48% and 85.71%
- Population Normal (%) [4]: 99.5% and 100%
- Population Pyknosed Nuclei (%) [4]: 31.08% and 80.46%
- Population Tubulin-Different-Phenotype (%) [4]: 40.59% and 25.81%
- Total Cell Count [4]: 401 and 174
- Population Apoptotic (%) [5]: 8.94% and 17.46%
- Population Fragmented Nuclei (%) [5]: 4.71% and 1.73%
- Population Healthy Nuclei (%) [5]: 86.76% and 76.47%
- Population Hoechst High Intensity Objects (%) [5]: 0% and 1.03%
- Population Membrane Permeable-Phenotype (%) [5]: 5.91% and 5.88%
- Population Mitochondria Different-Phenotype (%) [5]: 13.5% and 15.84%
- Population Mitotic Cells (%) [5]: 91.06% and 82.54%
- Population Normal (%) [5]: 100% and 98.97%
- Population Pyknosed Nuclei (%) [5]: 8.52% and 21.8%
- Population Apoptotic (%) [6]: 9.09% and 15.38%
- Population Fragmented Nuclei (%) [6]: 2.12% and 2.49%
- Population Healthy Nuclei (%) [6]: 83.92% and 48.96%
- Population Hoechst High Intensity Objects (%) [6]: 0.14% and 0%
- Population Membrane Permeable-Phenotype (%) [6]: 6.22% and 3.39%
- Population Mitochondria Different-Phenotype (%) [6]: 41.85% and 34.75%
- Population Mitotic Cells (%) [6]: 90.91% and 84.62%
- Population Normal (%) [6]: 99.86% and 100%
- Total Cell Count [6]: 710 and 241

Structure (SMILES): CC(C)(C)c1cc(C(C)(C)C)c(NC(=O)c2c[nH]c3ccccc3c2=O)cc1O [IVACAFTOR]
- Population Apoptotic (%) [1]: 10.06% and 8.26%
- Population Fragmented Nuclei (%) [1]: 0% and 2.11%
- Population Healthy Nuclei (%) [1]: 51.67% and 21.13%
- Population Hoechst High Intensity Objects (%) [1]: 0.3% and 0%
- Population Membrane Permeable-Phenotype (%) [1]: 0.59% and 0%
- Population Mitochondria Different-Phenotype (%) [1]: 31.76% and 13.33%
- Population Mitotic Cells (%) [1]: 89.94% and 91.74%
- Population Normal (%) [1]: 99.7% and 100%
- Population Pyknosed Nuclei (%) [1]: 48.33% and 76.76%
- Total Cell Count [1]: 330 and 142
- Population Apoptotic (%) [2]: 31.3% and 21.05%
- Population Fragmented Nuclei (%) [2]: 2.9% and 1.94%
- Population Hoechst High Intensity Objects (%) [2]: 0.72% and 0%
- Population Membrane Permeable-Phenotype (%) [2]: 0%
- Population Mitochondria Different-Phenotype (%) [2]: 27.01% and 57.89%
- Population Mitotic Cells (%) [2]: 68.7% and 78.95%
- Population Normal (%) [2]: 99.28% and 100%
- Population Pyknosed Nuclei (%) [2]: 47.46% and 85.81%
- Total Cell Count [2]: 278 and 155
- Population Apoptotic (%) [3]: 15.6% and 17.89%
- Population Fragmented Nuclei (%) [3]: 0.58% and 1.37%
- Population Healthy Nuclei (%) [3]: 78.42% and 33.56%
- Population Hoechst High Intensity Objects (%) [3]: 0%
- Population Membrane Permeable-Phenotype (%) [3]: 0.49% and 2.04%
- Population Mitochondria Different-Phenotype (%) [3]: 13.02% and 8.16%
- Population Mitotic Cells (%) [3]: 84.4% and 82.11%
- Population Normal (%) [3]: 100%
- Population Tubulin-Different-Phenotype (%) [3]: 7.13% and 10.2%
- Population Apoptotic (%) [4]: 52.29% and 35.25%
- Population Fragmented Nuclei (%) [4]: 2.77% and 2.63%
- Population Hoechst High Intensity Objects (%) [4]: 0.82% and 0%
- Population Membrane Permeable-Phenotype (%) [4]: 0% and 3.85%
- Population Mitotic Cells (%) [4]: 47.71% and 64.75%
- Population Normal (%) [4]: 99.18% and 100%
- Population Pyknosed Nuclei (%) [4]: 30.19% and 80.26%
- Population Tubulin-Different-Phenotype (%) [4]: 10.74% and 7.69%
- Total Cell Count [4]: 364 and 152
- Population Apoptotic (%) [5]: 8.49% and 16.88%
- Population Fragmented Nuclei (%) [5]: 2.06% and 0.56%
- Population Healthy Nuclei (%) [5]: 89.56% and 55.93%
- Population Hoechst High Intensity Objects (%) [5]: 0.24% and 0.56%
- Population Membrane Permeable-Phenotype (%) [5]: 3.45% and 1.01%
- Population Mitotic Cells (%) [5]: 91.51% and 83.12%
- Population Normal (%) [5]: 99.76% and 99.44%
- Population Apoptotic (%) [6]: 17.35% and 40.23%
- Population Fragmented Nuclei (%) [6]: 2.23% and 4%
- Population Healthy Nuclei (%) [6]: 84.89% and 46.29%
- Population Hoechst High Intensity Objects (%) [6]: 0.13% and 1.69%
- Population Membrane Permeable-Phenotype (%) [6]: 2.48% and 1.23%
- Population Mitochondria Different-Phenotype (%) [6]: 34.21% and 56.79%
- Population Mitotic Cells (%) [6]: 82.65% and 59.77%
- Population Normal (%) [6]: 99.87% and 98.31%
